Activity calls are given as the source filed them. No cut-off for these calls is given here.
Tests used:
[1] = target: T1, Lysine-specific histone demethylase 1A (Homo sapiens, UniProt O60341); assay: Inhibition of full length recombinant LSD1 (unknown origin) expressed in Escherichia coli […] using H3K4me2 as substrate by fluorescence assay
MGC-803 [2] = assay: Antiproliferative activity against human MGC803 cells after 5 days by MTT assay; settings: MGC-803, 120 h
[3] = target: T1, Lysine-specific histone demethylase 1A; settings: 600 uM
MAO-A [4] = target: T2, MAO-A (Homo sapiens, UniProt P21397); assay: Inhibition of MAO-A (unknown origin) at 10 uM using luciferin-derived luminogenic substrate by MAO-Glo assay relative to control; settings: MAO-A enzyme (unknown origin), probe luciferin-derived luminogenic substrate
T2 sequence (P21397 whole entry): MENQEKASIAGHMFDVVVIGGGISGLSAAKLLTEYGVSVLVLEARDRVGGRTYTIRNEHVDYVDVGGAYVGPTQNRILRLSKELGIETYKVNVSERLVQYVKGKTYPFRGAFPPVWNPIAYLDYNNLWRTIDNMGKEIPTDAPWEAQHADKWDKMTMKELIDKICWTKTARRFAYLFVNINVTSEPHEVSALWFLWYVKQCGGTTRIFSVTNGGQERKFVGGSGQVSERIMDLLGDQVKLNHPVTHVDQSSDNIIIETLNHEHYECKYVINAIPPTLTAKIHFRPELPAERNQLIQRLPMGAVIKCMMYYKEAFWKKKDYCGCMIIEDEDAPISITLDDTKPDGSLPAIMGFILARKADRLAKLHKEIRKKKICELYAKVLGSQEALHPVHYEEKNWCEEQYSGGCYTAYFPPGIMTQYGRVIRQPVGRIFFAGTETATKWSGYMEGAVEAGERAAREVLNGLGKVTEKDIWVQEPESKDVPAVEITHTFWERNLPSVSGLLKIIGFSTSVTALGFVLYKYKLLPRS

MAO-B [5] = target: T3, MAO-B (Homo sapiens, UniProt P27338); assay: Inhibition of MAO-B (unknown origin) at 10 uM using luciferin-derived luminogenic substrate by MAO-Glo assay relative to control; settings: MAO-B enzyme (unknown origin), probe luciferin-derived luminogenic substrate
T3 sequence (P27338 whole entry): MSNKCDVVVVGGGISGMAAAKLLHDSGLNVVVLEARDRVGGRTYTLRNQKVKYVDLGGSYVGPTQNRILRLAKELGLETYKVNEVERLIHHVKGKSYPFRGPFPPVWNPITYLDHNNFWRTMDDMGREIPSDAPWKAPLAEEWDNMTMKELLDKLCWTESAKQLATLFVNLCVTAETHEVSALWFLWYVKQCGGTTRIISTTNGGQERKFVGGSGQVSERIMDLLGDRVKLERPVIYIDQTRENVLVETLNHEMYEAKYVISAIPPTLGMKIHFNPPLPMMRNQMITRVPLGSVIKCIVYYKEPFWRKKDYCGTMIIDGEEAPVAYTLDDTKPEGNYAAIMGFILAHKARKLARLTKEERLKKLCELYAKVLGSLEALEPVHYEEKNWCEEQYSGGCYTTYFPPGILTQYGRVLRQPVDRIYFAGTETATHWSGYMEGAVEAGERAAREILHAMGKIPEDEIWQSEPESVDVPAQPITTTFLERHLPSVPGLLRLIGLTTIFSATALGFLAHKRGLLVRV

MAO-A [6] = target: T2, MAO-A; assay: Inhibition of MAO-A (unknown origin) at 1 uM using luciferin-derived luminogenic substrate by MAO-Glo assay relative to control; settings: MAO-A enzyme (unknown origin), probe luciferin-derived luminogenic substrate
MAO-B [7] = target: T3, MAO-B; assay: Inhibition of MAO-B (unknown origin) at 1 uM using luciferin-derived luminogenic substrate by MAO-Glo assay relative to control; settings: MAO-B enzyme (unknown origin), probe luciferin-derived luminogenic substrate
MGC-803 [8] = assay: Effect on LSD1 expression in human MGC803 cells up to 4 uM after 5 days by DAPI staining based immunofluorescence assay; assay type: cell-based; settings: mgc-803, 120 h
How it was run: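 MGC-803 cells were seeded in 96-well plates and treated for 5 days at the indicated concentrations. LSD1 was stained by immunofluorescence, with DAPI used for cell counting. Each well was scored over 12 fields by high content analysis. Data are mean ± SD from at least three experiments.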

Homo sapiens [9] = species on record: Homo sapiens; assay: Activity at histone lysine methyltransferase in human MGC803 cells assessed as effect on H3K9me1 level up to 4 uM after 5 days by Western blot method; assay type: cell-based
How it was run: (§1)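 MGC-803 gastric cancer cells, which overexpress LSD1, were treated at the indicated concentrations. Several histone methylation marks were then probed by Western blot. Each experiment was run independently at least three times.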

Homo sapiens [10] = species on record: Homo sapiens; assay: Activity at histone lysine methyltransferase in human MGC803 cells assessed as effect on H3K9me2 level up to 4 uM after 5 days by Western blot method; assay type: cell-based; how it was run: as §1
Homo sapiens [11] = species on record: Homo sapiens; assay: Activity at histone lysine methyltransferase in human MGC803 cells assessed as effect on H3K4me3 level up to 4 uM after 5 days by Western blot method; assay type: cell-based; how it was run: as §1
Homo sapiens [12] = species on record: Homo sapiens; assay: Activity at histone demethylase in human MGC803 cells assessed as effect on H3K9me1 level up to 4 uM after 5 days by Western blot method; assay type: cell-based; how it was run: as §1
Homo sapiens [13] = species on record: Homo sapiens; assay: Activity at histone demethylase in human MGC803 cells assessed as effect on H3K9me2 level up to 4 uM after 5 days by Western blot method; assay type: cell-based; how it was run: as §1
Homo sapiens [14] = species on record: Homo sapiens; assay: Activity at histone demethylase in human MGC803 cells assessed as effect on H3K4me3 level up to 4 uM after 5 days by Western blot method; assay type: cell-based; how it was run: as §1
MGC-803 [15] = assay: Antimigratory activity against human MGC803 cells at lower concentration after 24 hrs by Hoechst 33258 staining based transwell assay; assay type: functional, cell-based
How it was run: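 Migration was measured by transwell assay read by high content analysis. MGC-803 cells were treated for 24 h at three low concentrations. Data are mean ± SD from at least three independent experiments, with significance at p < 0.01.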

MGC-803 [16] = assay: Antimigratory activity against human MGC803 cells assessed as accumulation of E-cadherin at 0.5 to 2 uM after 24 hrs by Western blot method; assay type: functional, cell-based
How it was run: (§2)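 MGC-803 cells were exposed for 24 h to three low concentrations. E-cadherin (epithelial marker) and N-cadherin (mesenchymal marker) were then probed by Western blot. Data are mean ± SD from at least three experiments.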

MGC-803 [17] = assay: Antimigratory activity against human MGC803 cells assessed as decrease in N-cadherin level at 0.5 to 2 uM after 24 hrs by Western blot method; assay type: functional, cell-based; how it was run: as §2

Compound | IC50 [1] | IC50 (MGC-803 [2]) | inhibition [3] | inhibition at 10 µM (MAO-A [4]) | inhibition at 10 µM (MAO-B [5]) | inhibition at 1 µM (MAO-A [6]) | inhibition at 1 µM (MAO-B [7]) | Activity (MGC-803 [8]) | Activity (Homo sapiens [9]) | Activity (Homo sapiens [10]) | Activity (Homo sapiens [11]) | Activity (Homo sapiens [12]) | Activity (Homo sapiens [13]) | Activity (Homo sapiens [14]) | Activity (MGC-803 [15]) | Activity (MGC-803 [16]) | Activity (MGC-803 [17])
O=C(O)c1ccc(CN2CCC(CN[C@@H]3C[C@H]3c3ccccc3)CC2)cc1 [GSK2879552] | 0.041 µM | > 125 µM | inactive |  |  |  |  |  |  |  |  |  |  |  |  |  | 
c1ccc(CSc2nc(Sc3ccccn3)c3nnn(Cc4ccccc4)c3n2)cc1 |  | 7.64 µM |  | 59% | 39% | 34% | 11% | Non-Toxic | inactive | inactive | inactive | inactive | inactive | inactive | Active | Active | Active
